Experiment [1] can be described thus: Antiproliferative activity against human MOLM16 cells assessed as reduction in cell viability incubated for 4 days by cell-titer glo luminescent assay. In kind it is functional, cell-based. To be noted: MOLM16, 96 h. The method in brief:
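Viability assay: cells incubated with serially diluted compounds for 4 days, viability read by CellTiter-Glo luminescence; IC50 from concentration–response.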

Experiment [2] deals with T1, Protein cereblon/Signal transducer and activator of transcription 1-alpha/beta (Homo sapiens) (UniProt P42224+Q96SW2). Description: Protac activity at CRBN/STAT1 in human MOLM16 cells assessed as degradation of STAT1 at 0.01 to 10 uM incubated for 4 hrs by Western blot analysis. In kind it is cell-based. Put shortly: (§1)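 Molm-16 cells treated 4 h with test compound at 0.01–10 μM, or control compounds at 10 μM. Lysates separated by SDS–PAGE, transferred to PVDF, blocked 1 h in 5% blocker/TBST, probed for each STAT protein, and detected by chemiluminescence.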

In experiment [3] the target is Protein cereblon/Signal transducer and activator of transcription 5B (Homo sapiens) (UniProt P51692+Q96SW2). Kind of experiment: Protac activity at CRBN/STAT5B in human MOLM16 cells assessed as degradation of STAT5B at 0.01 to 10 uM incubated for 4 hrs by Western blot analysis. It counts as cell-based. Put shortly:
as §1

Experiment [4] has as its target T1, Protein cereblon/Signal transducer and activator of transcription 1-alpha/beta (Homo sapiens). Kind of experiment: Protac activity at CRBN/STAT1 in human SUDHL1 cells assessed as degradation of STAT1 at 0.01 to 10 uM incubated for 18 hrs by Western blot analysis. It counts as cell-based. The method in brief:
(§2)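 SU-DHL-1 cells treated 18 h with test compound at 0.01–10 μM, or control compounds at 10 μM. Lysates separated by SDS–PAGE, transferred to PVDF, blocked 1 h in 5% blocker/TBST, probed for each STAT protein, and detected by chemiluminescence.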

The target of experiment [5] is Protein cereblon/Signal transducer and activator of transcription 2 (Homo sapiens) (UniProt Q96SW2+P52630). Description: Protac activity at CRBN/STAT2 in human SUDHL1 cells assessed as degradation of STAT2 at 0.01 to 10 uM incubated for 18 hrs by Western blot analysis. It counts as cell-based. Put shortly: as §2
Protein cereblon/Signal transducer and activator of transcription 2 (Homo sapiens), sequence (P52630 whole entry, looked up): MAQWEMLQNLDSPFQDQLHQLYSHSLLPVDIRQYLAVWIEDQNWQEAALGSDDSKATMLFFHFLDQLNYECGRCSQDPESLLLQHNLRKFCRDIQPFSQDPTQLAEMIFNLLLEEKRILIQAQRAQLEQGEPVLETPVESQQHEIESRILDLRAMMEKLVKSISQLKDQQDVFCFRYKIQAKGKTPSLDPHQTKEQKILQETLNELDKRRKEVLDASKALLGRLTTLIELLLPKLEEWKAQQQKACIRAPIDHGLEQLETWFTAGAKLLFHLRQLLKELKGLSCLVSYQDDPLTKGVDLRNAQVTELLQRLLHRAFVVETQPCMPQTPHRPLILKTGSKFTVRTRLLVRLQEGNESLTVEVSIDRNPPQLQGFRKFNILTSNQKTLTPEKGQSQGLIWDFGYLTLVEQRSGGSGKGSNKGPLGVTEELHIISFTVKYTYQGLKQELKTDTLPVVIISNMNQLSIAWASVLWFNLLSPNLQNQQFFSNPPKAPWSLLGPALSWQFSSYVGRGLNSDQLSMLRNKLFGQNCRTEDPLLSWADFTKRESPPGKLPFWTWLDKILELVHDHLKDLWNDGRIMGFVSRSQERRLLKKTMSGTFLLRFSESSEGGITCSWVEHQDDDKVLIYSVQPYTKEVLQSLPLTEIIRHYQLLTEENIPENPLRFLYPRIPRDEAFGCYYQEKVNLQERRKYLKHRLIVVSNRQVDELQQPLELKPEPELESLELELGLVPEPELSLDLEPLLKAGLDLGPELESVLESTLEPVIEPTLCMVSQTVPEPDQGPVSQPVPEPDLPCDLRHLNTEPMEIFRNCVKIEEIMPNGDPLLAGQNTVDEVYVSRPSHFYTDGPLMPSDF
Protein cereblon/Signal transducer and activator of transcription 2 (Homo sapiens), sequence (Q96SW2 whole entry, looked up): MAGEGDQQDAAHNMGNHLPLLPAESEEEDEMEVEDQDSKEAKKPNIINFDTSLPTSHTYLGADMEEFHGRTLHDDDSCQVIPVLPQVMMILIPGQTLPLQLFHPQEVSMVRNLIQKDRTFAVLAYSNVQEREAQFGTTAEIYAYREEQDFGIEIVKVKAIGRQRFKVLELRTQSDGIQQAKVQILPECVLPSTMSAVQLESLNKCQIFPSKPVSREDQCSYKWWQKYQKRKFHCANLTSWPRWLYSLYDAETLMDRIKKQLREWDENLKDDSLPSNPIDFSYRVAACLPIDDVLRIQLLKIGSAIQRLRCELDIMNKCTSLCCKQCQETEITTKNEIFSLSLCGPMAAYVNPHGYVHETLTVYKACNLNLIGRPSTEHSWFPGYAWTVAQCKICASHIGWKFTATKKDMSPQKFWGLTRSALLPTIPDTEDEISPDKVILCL
For experiment [6], the target named is Protein cereblon/Signal transducer and activator of transcription 4 (Homo sapiens) (UniProt Q96SW2+Q14765). Description: Protac activity at CRBN/STAT4 in human SUDHL1 cells assessed as degradation of STAT4 at 0.01 to 10 uM incubated for 18 hrs by Western blot analysis. It counts as cell-based. The method in brief: as §2
Protein cereblon/Signal transducer and activator of transcription 4 (Homo sapiens), sequence (Q96SW2 whole entry, looked up, one chain of several): as the sequence (Q96SW2 whole entry, looked up) above
The target in experiment [7] is Protein cereblon/Signal transducer and activator of transcription 6 (Homo sapiens) (UniProt P42226+Q96SW2). Description: Protac activity at CRBN/STAT6 in human SUDHL1 cells assessed as degradation of STAT6 at 0.01 to 10 uM incubated for 18 hrs by Western blot analysis. In kind it is cell-based. The method in brief: as §2
Protein cereblon/Signal transducer and activator of transcription 6 (Homo sapiens), sequence (P42226 2-847 limits assumed): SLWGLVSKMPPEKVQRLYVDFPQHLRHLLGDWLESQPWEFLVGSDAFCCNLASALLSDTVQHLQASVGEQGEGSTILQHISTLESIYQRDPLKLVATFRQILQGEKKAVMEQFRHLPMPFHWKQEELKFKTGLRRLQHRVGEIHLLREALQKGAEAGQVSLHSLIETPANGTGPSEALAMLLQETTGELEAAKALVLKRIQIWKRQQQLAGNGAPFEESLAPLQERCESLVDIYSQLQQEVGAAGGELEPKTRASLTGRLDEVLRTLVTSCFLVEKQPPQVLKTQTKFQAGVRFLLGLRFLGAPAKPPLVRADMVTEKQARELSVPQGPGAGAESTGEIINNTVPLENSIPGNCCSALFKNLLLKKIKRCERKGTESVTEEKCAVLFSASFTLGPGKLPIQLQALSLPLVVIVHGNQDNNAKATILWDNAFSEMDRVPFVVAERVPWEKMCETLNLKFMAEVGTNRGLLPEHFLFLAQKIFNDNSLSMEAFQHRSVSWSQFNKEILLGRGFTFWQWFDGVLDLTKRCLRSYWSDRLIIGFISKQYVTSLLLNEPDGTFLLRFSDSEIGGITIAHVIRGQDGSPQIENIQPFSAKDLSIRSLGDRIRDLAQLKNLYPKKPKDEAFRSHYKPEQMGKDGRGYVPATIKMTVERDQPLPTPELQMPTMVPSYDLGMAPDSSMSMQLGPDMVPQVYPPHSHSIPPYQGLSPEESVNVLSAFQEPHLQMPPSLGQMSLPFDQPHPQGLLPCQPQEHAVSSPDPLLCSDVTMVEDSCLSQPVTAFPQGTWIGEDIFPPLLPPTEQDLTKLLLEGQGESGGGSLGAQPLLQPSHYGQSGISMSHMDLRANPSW
Protein cereblon/Signal transducer and activator of transcription 6 (Homo sapiens), sequence (Q96SW2 whole entry partner): as the sequence (Q96SW2 whole entry, looked up) above
Experiment [8] is filed under the species Homo sapiens. Kind of experiment: Selectivity index, ratio of protac activity at CRBN/STAT2 in human MOLM16 cells to protac activity at CRBN/STAT3 in human MOLM16 cells. In kind it is cell-based. The method in brief: (§3)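 Molm-16 cells treated 4 h with compound at 0.01–10 μM, or controls at 10 μM. Western blot of lysates: SDS–PAGE, PVDF, 1 h block in 5% blocker/TBST, primary and secondary antibodies, chemiluminescent detection. STAT1, -2, -4, -5A/B and -6 levels read against STAT3 to give degradation selectivity.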

For experiment [9], the species on record is Homo sapiens. Description: Selectivity index, ratio of protac activity at CRBN/STAT5A in human MOLM16 cells to protac activity at CRBN/STAT3 in human MOLM16 cells. In kind it is cell-based. The method in brief: as §3
The species named for experiment [10] is Homo sapiens. Kind of experiment: Selectivity index, ratio of protac activity at CRBN/STAT5B in human MOLM16 cells to protac activity at CRBN/STAT3 in human MOLM16 cells. It counts as cell-based. The method in brief: as §3
Experiment [11] is filed under the species Homo sapiens. Description: Selectivity index, ratio of protac activity at CRBN/STAT4 in human SUDHL1 cells to protac activity at CRBN/STAT3 in human SUDHL1 cells. It counts as cell-based. Put shortly:
(§4)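 SU-DHL-1 cells treated 18 h with compound at 0.01–10 μM, or controls at 10 μM. Immunoblotting used SDS–PAGE, PVDF transfer, 1 h block in 5% blocker/TBST, primary and secondary antibodies and chemiluminescence. Levels of other STAT family members compared with STAT3 to express degradation selectivity.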

Experiment [12] is filed under the species Homo sapiens. Description: Selectivity index, ratio of protac activity at CRBN/STAT5B in human SUDHL1 cells to protac activity at CRBN/STAT3 in human SUDHL1 cells. In kind it is cell-based. The method in brief: as §4
The species named for experiment [13] is Homo sapiens. Description: Selectivity index, ratio of protac activity at CRBN/STAT6 in human SUDHL1 cells to protac activity at CRBN/STAT3 in human SUDHL1 cells. It counts as cell-based. The method in brief:
as §4

The subject of experiment [14] is Mus musculus. Description: In vivo degradation of STAT3 in SCID mouse xenografted with MOLM-16 cells at 50 mg/kg, iv measured upto 1 hr by Western blot analysis relative to control. It counts as functional. Put shortly:
(§5)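 SCID mice bearing subcutaneous Molm-16 tumors (3 × 10^6 cells in Matrigel; treated at ~150 mm3) given a single intravenous dose in 10% PEG400 + 90% PBS, or vehicle. Tumors harvested at time points. Lysates immunoblotted for total STAT3 and pSTAT3 Y705, compared with vehicle control.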

The test system of experiment [15] is Mus musculus. Kind of experiment: In vivo degradation of phosphorylated STAT3 Y705 in SCID mouse xenografted with MOLM-16 cells at 50 mg/kg, iv measured upto 1 hr by Western blot analysis relative to control. In kind it is functional. The method in brief: as §5
Experiment [16] concerns the target T2, Signal transducer and activator of transcription 4 (Homo sapiens, UniProt Q14765).
T2 sequence (Q14765 whole entry): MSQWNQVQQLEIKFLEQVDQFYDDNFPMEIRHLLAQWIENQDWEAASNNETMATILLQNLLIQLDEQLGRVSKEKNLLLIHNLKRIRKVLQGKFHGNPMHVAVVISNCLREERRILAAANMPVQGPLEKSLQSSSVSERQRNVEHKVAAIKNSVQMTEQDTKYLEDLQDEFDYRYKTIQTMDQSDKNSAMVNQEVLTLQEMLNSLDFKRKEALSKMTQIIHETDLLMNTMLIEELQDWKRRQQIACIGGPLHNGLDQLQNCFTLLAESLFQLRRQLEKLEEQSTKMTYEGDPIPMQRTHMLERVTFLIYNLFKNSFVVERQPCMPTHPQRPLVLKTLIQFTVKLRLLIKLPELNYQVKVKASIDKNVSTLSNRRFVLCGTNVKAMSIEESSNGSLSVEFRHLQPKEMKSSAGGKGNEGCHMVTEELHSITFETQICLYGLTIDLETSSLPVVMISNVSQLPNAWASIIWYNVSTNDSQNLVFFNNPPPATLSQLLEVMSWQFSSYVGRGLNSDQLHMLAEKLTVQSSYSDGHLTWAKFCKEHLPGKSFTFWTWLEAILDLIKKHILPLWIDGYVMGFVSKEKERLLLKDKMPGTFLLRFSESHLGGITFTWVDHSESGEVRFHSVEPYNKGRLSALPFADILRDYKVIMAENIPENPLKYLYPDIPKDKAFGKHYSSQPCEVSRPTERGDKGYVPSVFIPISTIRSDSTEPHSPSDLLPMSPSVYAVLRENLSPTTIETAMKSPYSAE
Kind of experiment: Binding affinity to recombinant human His/SUMO-tagged STAT4 (133 to 705 residues) expressed in Escherichia coli Rosetta (DE3) incubated for 1 hr by fluorescence polarization assay.

pIC50, pKd: −log10 of the molar value. The source made the active and inactive calls. No cut-off for these calls is given here.

Protein cereblon/Signal transducer and activator of transcription 5B (Homo sapiens), sequence (P51692 whole entry, looked up): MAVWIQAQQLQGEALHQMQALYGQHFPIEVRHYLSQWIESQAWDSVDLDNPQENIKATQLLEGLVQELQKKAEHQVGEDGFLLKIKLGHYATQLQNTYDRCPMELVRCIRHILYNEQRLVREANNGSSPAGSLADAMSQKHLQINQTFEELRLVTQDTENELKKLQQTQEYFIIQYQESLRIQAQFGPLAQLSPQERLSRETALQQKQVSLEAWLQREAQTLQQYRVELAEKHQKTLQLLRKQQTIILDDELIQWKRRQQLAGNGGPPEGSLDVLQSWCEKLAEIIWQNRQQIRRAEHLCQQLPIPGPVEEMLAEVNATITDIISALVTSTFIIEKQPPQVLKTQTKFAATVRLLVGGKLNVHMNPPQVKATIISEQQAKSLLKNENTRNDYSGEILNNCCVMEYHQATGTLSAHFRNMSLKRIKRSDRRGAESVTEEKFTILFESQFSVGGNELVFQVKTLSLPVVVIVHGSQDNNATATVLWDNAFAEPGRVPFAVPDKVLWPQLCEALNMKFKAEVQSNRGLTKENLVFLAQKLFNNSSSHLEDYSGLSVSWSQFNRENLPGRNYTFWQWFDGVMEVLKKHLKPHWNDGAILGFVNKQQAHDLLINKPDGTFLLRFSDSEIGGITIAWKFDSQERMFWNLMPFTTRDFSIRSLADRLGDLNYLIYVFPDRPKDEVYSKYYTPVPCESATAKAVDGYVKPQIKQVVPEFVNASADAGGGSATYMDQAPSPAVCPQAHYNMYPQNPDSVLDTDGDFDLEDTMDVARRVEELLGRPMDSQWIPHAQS
Protein cereblon/Signal transducer and activator of transcription 5B (Homo sapiens), sequence (Q96SW2 whole entry, looked up): as the sequence (Q96SW2 whole entry, looked up) above

Turning to `NC(=O)CC[C@H](NC(=O)[C@@H]1CC[C@@H]2CCN(C(=O)CCCCCC#Cc3cccc4c3CN(C3CCC(=O)NC3=O)C4=O)C[C@H](NC(=O)c3cc4cc(C(F)(F)P(=O)(O)O)ccc4[nH]3)C(=O)N21)C(=O)NC(c1ccccc1)c1ccccc1` (stereo partly specified), the pIC50 in experiment [1] is 7.89. Also, the outcome in [2], in [3], in experiment [4], in experiment [5], in [6] and in [7] was inactive. The Ratio in [8], in [9], in experiment [10], in experiment [11], in experiment [12] and in [13] was more than 100 each time. The Activity in experiment [14] is given as more than 95%; in experiment [15], more than 90%. Further, in experiment [16], the pKd is 6.00.
